A selection: hits, their analogues and other compounds. The true share with any hit is near 4.9%.
STAT1 inh – STAT1 signaling inhibition; 0.35% of 200,000 active; NIH 3T3 STAT1-luciferase reporter, IFN-gamma, luminescence; inhibition, % at 5.5 µM; AID 920;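 active = inhibition above a set limit, the mean inhibition across all tested compounds plus 3 SD, cut at about 34% in these data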;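 note: 0% = IFN-gamma with DMSO and 100% = IFN-gamma with 300 µM nifuroxazide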
NF-kB neuron act – NF-kB expression increase, human neuronal cells; NF-kB reporter expression; active compounds read high; fold change at 12.5 µM; 1.6% of 190,000 active; in the data active = fold change above about 3.3
APP 5'UTR act – activates APP 5'UTR luciferase reporter; AID 1276; SH-SY5Y APP 5'UTR luciferase reporter, luminescence; zero percent = DMSO vehicle wells; activation, % at 2 µM; 1% of 190,000 active;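 active = activation above a set limit, based on mean plus 3 SD of controls, cut at about 140% in these data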
STAT3 blocker – STAT3 signaling inhibition | U3A cells, IL-6 STAT3-luciferase reporter, luminescence; host cell line lacks STAT1 | AID 862 | inhibition, % at 5.5 µM | 0.89% of 190,000 active;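 active = inhibition above the mean inhibition across all screened compounds plus 3 SD, cut at about 44% in these data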;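 note: 0% = DMSO only wells and 100% = 100 µM nifuroxazide control wells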
STAT1 act – STAT1 signaling activation; NIH 3T3 STAT1-luciferase reporter, IFN-gamma, luminescence; 100% = IFN-gamma alone, no compound; activation (% of control), % at 5.5 µM; 2.6% of 200,000 active;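 active = activation above the screen-wide mean activation plus 3 SD, cut at about 130% in these data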;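 note: raw ratio to IFN-gamma control signal so 100% means no change and 0% no light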
STAT3 act – increases IL-6 driven STAT3 reporter signal; U3A cells, IL-6 STAT3-luciferase reporter, luminescence; 100% = signal with IL-6 EC80 alone; activation (% of control), % at 5.6 µM; 0.91% of 190,000 active; AID 871;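 active = activation above the screen-wide mean of compound activation plus 3 SD, cut at about 130% in these data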;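 note: 0% = background luminescence of wells with medium and substrate only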
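Detection: reporter luminescence signal / Assay system: STAT1-lacking human U3A cells, STAT3 luciferase reporter / Incubation: compound pre-incubation 1 h before IL-6, then 6 h stimulation at 37 °C / Control set: IL-6-only high control / Read-out: % activation relative to IL-6 control / Probe or stimulus: Interleukin-6, 33 ng/mL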
* marks the source's active call; other numbers are inactive results; . = not tested or not shown.

SMILES	STAT1 inh	NF-kB neuron act	APP 5'UTR act	STAT3 blocker	STAT1 act	STAT3 act
COc1ccc(-n2c(C)cc(C(=O)CCl)c2C)cc1	16.0	3.86*	-43.7	-4.2	84.2	104.8
CCOC(=O)CCn1nc(-c2ccc(Cl)cc2)cc1N	-41.9	2.36	46.3	11.8	138.3*	94.2
C=CCN1C(=O)CSC1=Nc1ccc(O)cc1	3.8	3.38*	1.1	-0.2	96.5	100.3
COc1ccc(-c2[nH]ncc2-c2cscn2)c(O)c1	6.2	1.09	-5.3	1.9	93.9	101.8
c1ccc2c(c1)CCN(c1nc3cc4c(cc3s1)OCCO4)C2	36.7*	1.05	147.8*	87.8*	66.4	24.3
CCOC(=O)NC(=O)C(=CNc1ccccc1C)C(=O)NC(=O)OCC	-3.0	1.06	8.5	-2.5	105.1	100.0
Nc1ccc(-c2nc3ccccc3[nH]2)cc1	-23.5	1.97	58.2	2.4	121.3	102.0
O=C(NC(=S)N(Cc1ccccc1)c1ccccn1)C1CC1	-2.1	1.15	5.5	2.0	101.9	94.2
Cc1ccnc(N=Cc2nc(-c3ccccc3Br)oc2O)c1	-46.8	1.97	19.8	12.8	142.3*	90.7
Cc1cc(/C=C(\C#N)C(=O)Nc2ccccc2)c(C)n1-c1cccnc1	-36.0	1.46	82.8	-14.1	132.9*	110.5
OC1CCN(c2c3c(nc4cc(-c5ccc(F)cc5)nn24)CCC3)CC1	5.1	0.68	-10.0	20.8	95.3	85.0
O=C1NC(=S)S/C1=C/c1ccc(Oc2cnccn2)cc1	-4.0	1.6	-18.6	0.7	103.6	101.0
Cc1cc(C(=O)Nc2nc(C)c(C(=O)N(C)C)s2)ccc1[N+](=O)[O-]	-50.1	1.12	104.2	24.9	150.2*	78.5
O=C(Nc1nnc(C2CCCCC2)s1)c1ccco1	-32.7	2.18	-2.0	6.1	129.6*	95.4
Cc1ccc(NC(=O)CSc2nnc(-c3cccnc3)s2)cc1	1.0	1.22	-7.0	-3.2	99.1	104.5
Sc1oc(-c2ccccc2)cc1C=Nc1ccccc1	-36.5	2.98	29.7	-10.3	133.5*	108.8
COc1ccc(Cn2c(-c3ccc(C)cc3)nc3c(c(=O)c4ccccc4n3C)c2=O)cc1	3.1	1.08	11.4	-3.0	97.2	100.3
Cc1ccc2c(c1)Oc1ccc(NC(=O)CCl)cc1C(=O)N2	22.9	0.16	-52.6	7.2	78.3	97.8
C=CCSc1ncc(C#N)c(N)n1	-5.7	1.21	-7.0	0.5	105.2	102.6
O=C(NCc1ccco1)c1ccc2c(c1)C(=O)c1ccccc1-2	-19.3	1.49	20.6	8.1	132.9*	95.0
Cn1cc(/C=N/NC(=O)c2ccc(C#N)cc2F)c2ccccc21	-0.5	0.93	-4.7	6.2	97.5	98.8
COc1ccc(NC(=O)N2CCCc3ccccc32)cc1	13.6	1.43	7.2	9.3	87.5	94.2
Cc1ccc2sc(N(CCCN(C)C)C(=O)CN3C(=O)c4ccccc4C3=O)nc2c1C	-9.4	1.02	4.3	15.0	106.6	93.9
COc1ccc(/C=C/C(=O)O/N=C(\N)c2ccccc2)cc1OC	-40.9	2.02	87.2	7.2	136.9*	96.3
COc1ccc2sc(NC(=O)CC(C)C)nc2c1	-51.3	3.46*	93.7	24.2	146.4*	79.9
SMILES	STAT1 inh	NF-kB neuron act	APP 5'UTR act	STAT3 blocker	STAT1 act	STAT3 act
COc1ccc(NC(=O)CSc2ncnc3c2cnn3CCc2ccccc2)cc1	-2.3	1.46	2.4	45.6*	102.0	66.7
CC(C)=CC(=O)Nc1ccc(Cl)cc1	-36.7	3.3*	183.8*	4.5	131.5*	99.8
N#Cc1ccc(C(=O)Nc2nc(SCc3ccc(Cl)cc3)n[nH]2)cc1	0.5	1.17	3.9	13.5	99.6	89.1
CCc1ccc(-c2ccc(SCC(=O)Nc3nnc(C)s3)nn2)cc1	-21.9	3.02	85.0	22.8	119.0	85.1
CC(=O)NC1C(=O)N=C(SCc2ccccc2)NC1=O (stereo not given)	-2.0	1.01	-5.0	-2.0	104.7	102.7
CC(C(=O)Nc1ccccc1Sc1ccccc1)N(c1ccccc1)S(C)(=O)=O (stereo not given)	6.4	0.74	1.6	-4.1	102.6	112.8
Cc1cccc(NC(=O)CSc2nnnn2-c2ccc3c(c2)OCCO3)n1	1.4	1.09	-18.6	-4.8	97.2	108.2
COc1ccc(NC(=O)CNc2cc(S(=O)(=O)N3CCOCC3)ccc2NCC2CCCO2)cc1 (stereo not given)	-1.5	1.41	-18.8	20.3	98.6	86.9
O=C(CSc1nnc(-c2ccc(O)cc2)o1)N1CCOCC1	-16.8	1.62	0.8	2.6	114.5	103.2
O=C(Cn1cnc2ccc(Br)cc2c1=O)c1cccs1	-4.7	1.37	26.5	2.0	104.2	99.6
Nc1nc(-c2nc3ccccc3[nH]2)cs1	-43.4	4.29*	139.7*	19.7	140.0*	85.8
O=C(Nc1ccc(S(=O)(=O)Nc2ccccn2)cc1)C(F)(F)F	10.2	1.07	0.5	11.3	91.0	95.3
Cc1ccc(/C=C/C(=O)Nc2nc3ccccc3[nH]2)cc1	-32.0	2.05	179.7*	-15.3	128.6*	114.7
CCCCC(=O)Nc1ccccc1C(=O)OCC(=O)c1ccc2c(c1)OCCO2	-35.7	0.84	70.0	2.8	132.5*	94.2
O=C(CN1CCSC1=NCc1ccccc1)c1ccccc1	1.5	0.84	-3.3	-2.2	98.7	105.1
COc1cc(C2Nc3ccccc3C(=O)N2c2ccc3c(c2)OCCO3)ccc1OCC(C)C (stereo not given)	-35.1	1.06	107.1	4.8	132.4*	96.3
CN(C)CCCNS(=O)(=O)c1ccc(Oc2ncc(C(F)(F)F)cc2Cl)cc1	3.2	1.02	3.5	4.0	97.1	99.0
Cc1cc(Br)ccc1NCc1ccccn1	-16.7	0.59	7.6	29.3	115.0	83.2
CN(CC(=O)NCc1ccccn1)S(=O)(=O)c1ccc2ccccc2c1	-1.6	1.09	1.4	7.4	100.1	94.9
CCn1c(/C=C/c2ccccc2)nc2ccccc21	-36.9	6.99*	204.8*	21.4	132.9*	86.5
CSc1ccc(-c2nnn(Cc3ccccn3)n2)cc1	-43.4	2.89	69.3	-8.7	139.5*	112.2
COc1ccc(N2CCN(C(=O)CSc3nnc(-c4ccco4)n3C)CC2)cc1	-5.3	0.78	7.0	7.0	104.5	96.0
CCCN(CC1CC1)C(=O)COC(=O)c1[nH]c(C)c(C(=O)OCC)c1C	4.6	1.52	13.2	-4.0	95.7	107.4
Cc1ccc(C(=O)N2CCN(S(C)(=O)=O)C2)cc1	2.7	1.07	-4.1	2.9	97.5	105.2
CCS(=O)(=O)Nc1cc(-c2nc3cccnc3s2)ccc1C	-39.0	2.46	104.4	-71.0	135.3*	162.1*
COc1ccc2oc(=Nc3ccc(C(=O)O)cc3)c(C(=O)NCc3ccco3)cc2c1	1.2	1.21	15.7	5.6	97.5	101.0
O=C(CSc1nnc(-c2ccc(O)cc2)o1)Nc1ccc2c(c1)OCCO2	-1.4	1.92	135.3*	20.8	101.3	85.2
CCNc1nc(N2CCCC2)nc(N2CCCC2)n1	15.7	1.23	0.8	-13.5	85.7	113.8

Compound activity from PubChem BioAssay.
